The source made the active and inactive calls. The rule behind the calls is not given here.
Columns and labels:
[1] = biological target: Human immunodeficiency virus type 1 reverse transcriptase (Human immunodeficiency virus 1) (UniProt Q72547); test: Inhibition of HIV1 reverse transcriptase RNase H activity assessed as remaining activity at 100 uM
Method in brief: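 In vitro HIV-1 RT-associated RNase H activity measured with compound at 100 µM, expressed as percentage of remaining enzyme activity.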

[2] = biological target: T1, Human immunodeficiency virus type 1 reverse transcriptase (Human immunodeficiency virus 1, UniProt Q72547); test: Inhibition of HIV1 reverse transcriptase RNase H activity
[3] = Cytotoxicity against human MT4 cells; assay type: cell-based
[4] = test system: Human immunodeficiency virus 1; test: Antiviral activity against HIV1 infected in MT4 cells assessed as inhibition of virus-induced cytopathic effect; assay type: functional, organism-based; settings: Human immunodeficiency virus 1, MT4
[5] = biological target: T1, Human immunodeficiency virus type 1 reverse transcriptase; test: Inhibition of HIV1 reverse transcriptase associated RNA dependent polymerase activity
Method in brief: (§1)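 Mg-dependent HIV-1 integrase and RT RNA-dependent DNA polymerase activities measured in vitro, with compounds tested at concentrations up to 250 µM.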

[6] = biological target: Human immunodeficiency virus type 1 integrase (Human immunodeficiency virus 1, UniProt Q7ZJM1); test: Inhibition of HIV1 integrase; method in brief: as §1
Chain of Human immunodeficiency virus type 1 integrase (Q7ZJM1 whole entry): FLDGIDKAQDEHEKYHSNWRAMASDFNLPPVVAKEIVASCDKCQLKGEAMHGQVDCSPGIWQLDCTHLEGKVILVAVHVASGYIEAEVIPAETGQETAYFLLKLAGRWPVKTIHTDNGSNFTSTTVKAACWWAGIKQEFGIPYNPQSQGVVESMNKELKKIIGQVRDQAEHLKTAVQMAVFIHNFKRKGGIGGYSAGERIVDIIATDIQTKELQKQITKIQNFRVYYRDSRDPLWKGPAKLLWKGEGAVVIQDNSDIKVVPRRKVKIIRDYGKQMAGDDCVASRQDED

[7] = biological target: Human immunodeficiency virus type 1 reverse transcriptase (Human immunodeficiency virus 1) (UniProt Q72547); test: Selectivity ratio of IC50 for HIV1 reverse transcriptase associated RNA dependent polymerase activity to IC50 for reverse transcriptase Rnase H activity
[8] = test system: Human immunodeficiency virus 1; test: Selectivity ratio of IC50 for HIV1 integrase to IC50 for reverse transcriptase Rnase H activity
[9] = test system: Human immunodeficiency virus 1; test: Binding affinity to HIV1 Reverse transcriptase RNase H domain p15 assessed as intrinsic fluorescence quenching at 100 uM by fluorimetry
Method in brief: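 Recombinant isolated HIV-1 RT RNase H domain (p15) excited at 290 nm to maximise the tryptophan signal. Ligand binding at the active site is read as quenching of intrinsic fluorescence. HTHI (2-hydroxy-1,2,3,4-tetrahydroisoquinoline-1,3-dione) serves as positive control.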

Compound | Activity [1] [%] | IC50 [2] [µM] | CC50 [3] [µM] | EC50 [4] [µM] | IC50 [5] [µM] | IC50 [6] [µM] | Ratio IC50 [7] | Ratio IC50 [8] | Activity [9]
O=C(O)c1c(O)c(=O)[nH]c2ccc(F)cc12 | 100 | > 100 | 250 | > 250 |  |  |  |  | 
CCOC(=O)c1c(O)c(=O)[nH]c2ccc(F)cc12 | 100 | > 100 | 134 | > 134 |  |  |  |  | 
O=C(O)c1c(O)c(=O)[nH]c2ccc(Cl)cc12 | 100 | > 100 | > 250 | > 250 |  |  |  |  | 
CCOC(=O)c1c(O)c(=O)[nH]c2ccc(Cl)cc12 | 100 | > 100 | 117 | > 117 |  |  |  |  | 
COc1ccc(CNC(=O)c2c(O)c(=O)[nH]c3ccc(F)cc23)cc1 |  | 19 | 29 | > 29 | > 250 | > 250 |  |  | 
CCOC(=O)c1c(O)c(O)nc2ccccc12 |  | 16 | 210 | > 210 |  |  |  |  | 
CCOC(=O)c1c(O)c(=O)[nH]c2ccc(N)cc12 | 100 | > 100 | 250 | > 250 |  |  |  |  | 
CCCCCCNC(=O)c1c(O)c(=O)[nH]c2c(F)cccc12 |  | 49 | 22 | > 22 |  |  |  |  | 
O=C(NCc1ccc(F)cc1)c1c(O)c(=O)[nH]c2c(F)cccc12 |  | 75 | 8 | > 6.8 |  |  |  |  | 
O=C(NCc1ccc(F)cc1)c1c(O)c(=O)[nH]c2ccc(Cl)cc12 |  | 18 | 28 | > 28 | > 250 | > 250 | > 14 | > 14 | 
O=C(NCc1ccc(F)cc1)c1c(O)c(=O)[nH]c2ccc(F)cc12 |  | 22 | 24 | > 24 | > 250 | > 250 |  |  | 
O=C(O)c1c(O)c(=O)[nH]c2ccc([N+](=O)[O-])cc12 |  | 97 | > 250 | > 250 |  |  |  |  | 
CCOC(=O)c1c(O)c(=O)[nH]c2c(F)cccc12 | 100 | > 100 | 238 | > 238 |  |  |  |  | 
O=C(O)c1c(O)c(=O)[nH]c2c(F)cccc12 | 88 | > 100 | > 250 | > 250 |  |  |  |  | 
O=C(NCc1ccc(F)cc1)c1c(O)c(=O)[nH]c2ccccc12 |  | 19 | 29 | > 29 | > 250 | > 250 |  |  | Active
O=c1[nH]c2ccccc2cc1O | 97 |  | 115 |  |  |  |  |  | 
COc1ccc(CNC(=O)c2c(O)c(=O)[nH]c3c(F)cccc23)cc1 |  | 74 | 8 | > 8 |  |  |  |  | 
CCOC(=O)c1c(O)c(=O)[nH]c2ccc([N+](=O)[O-])cc12 |  | 64 | 118 | > 118 |  |  |  |  | 
O=C(O)c1c(O)c(O)nc2ccccc12 |  | 59 | > 250 | > 250 |  |  |  |  | 
